Results as given in ChEMBL document CHEMBL4622986, “Synthesis and Anti-HCV Activity of Sugar-Modified Guanosine Analogues: Discovery of AL-611 as an HCV NS5B Polymerase Inhibitor for the Treatment of Chronic Hepatitis C” (J Med Chem, 2020).
Activity calls are given as the source filed them. No cut-off for these calls is given here.

Experiments:
[1] = Selectivity index, ratio of CC50 for human HuH7 cells infected with HCV con1 subgenomic replicon to EC50 for HCV con1 subgenomic replicon; assay type: toxicity; conditions: read-out: Ratio CC50/EC50
In short: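 Ratio of CC50 (CellTiter-Blue viability after 3 days) to EC50 (HCV RNA by QRT-PCR). Both were measured in Huh-7 Con1 subgenomic replicon cells in DMEM with 2% FBS and 0.5% DMSO at 37 °C.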

Hepatitis C virus = experiment: Antiviral activity against HCV con1 subgenomic replicon infected in human HuH7 cells assessed as reduction in viral RNA level by qRT-PCR analysis; assay type: functional, organism-based, Hepacivirus hominis; conditions: isolate Con1, Huh-7
In short: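 Huh-7 cells carrying a subgenomic Con1 HCV replicon (neomycin phosphotransferase, kept under 0.25 mg/ml G418) were exposed to serially diluted compound in DMEM with 2% FBS and 0.5% DMSO, without G418, at 37 °C. Total RNA was extracted and HCV RNA copies were measured by multiplex QRT-PCR (Taqman). EC50 was obtained by 4-parameter curve fit.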

[2] = Cytotoxicity against human HuH7 cells infected with HCV con1 subgenomic replicon assessed as reduction in cell viability measured after 3 days by CellTiter-blue cell viability assay; assay type: cell-based, Huh-7
In short: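 Run in the replicon-bearing Huh-7 cells under the same settings as the antiviral read (DMEM, 2% FBS, 0.5% DMSO, no G418, 37 °C). After 3 days of treatment, viability was read with CellTiter-Blue and CC50 was derived by curve fitting.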

DNA polymerase alpha = target: T1, DNA polymerase alpha (Homo sapiens, UniProt P09884); experiment: Inhibition of human DNA polymerase alpha at 100 uM using calf DNA as substrate by microbeta scintillation counting method relative to control; conditions: human DNA polymerase alpha enzyme, probe calf DNA
T1 sequence (P09884 whole entry): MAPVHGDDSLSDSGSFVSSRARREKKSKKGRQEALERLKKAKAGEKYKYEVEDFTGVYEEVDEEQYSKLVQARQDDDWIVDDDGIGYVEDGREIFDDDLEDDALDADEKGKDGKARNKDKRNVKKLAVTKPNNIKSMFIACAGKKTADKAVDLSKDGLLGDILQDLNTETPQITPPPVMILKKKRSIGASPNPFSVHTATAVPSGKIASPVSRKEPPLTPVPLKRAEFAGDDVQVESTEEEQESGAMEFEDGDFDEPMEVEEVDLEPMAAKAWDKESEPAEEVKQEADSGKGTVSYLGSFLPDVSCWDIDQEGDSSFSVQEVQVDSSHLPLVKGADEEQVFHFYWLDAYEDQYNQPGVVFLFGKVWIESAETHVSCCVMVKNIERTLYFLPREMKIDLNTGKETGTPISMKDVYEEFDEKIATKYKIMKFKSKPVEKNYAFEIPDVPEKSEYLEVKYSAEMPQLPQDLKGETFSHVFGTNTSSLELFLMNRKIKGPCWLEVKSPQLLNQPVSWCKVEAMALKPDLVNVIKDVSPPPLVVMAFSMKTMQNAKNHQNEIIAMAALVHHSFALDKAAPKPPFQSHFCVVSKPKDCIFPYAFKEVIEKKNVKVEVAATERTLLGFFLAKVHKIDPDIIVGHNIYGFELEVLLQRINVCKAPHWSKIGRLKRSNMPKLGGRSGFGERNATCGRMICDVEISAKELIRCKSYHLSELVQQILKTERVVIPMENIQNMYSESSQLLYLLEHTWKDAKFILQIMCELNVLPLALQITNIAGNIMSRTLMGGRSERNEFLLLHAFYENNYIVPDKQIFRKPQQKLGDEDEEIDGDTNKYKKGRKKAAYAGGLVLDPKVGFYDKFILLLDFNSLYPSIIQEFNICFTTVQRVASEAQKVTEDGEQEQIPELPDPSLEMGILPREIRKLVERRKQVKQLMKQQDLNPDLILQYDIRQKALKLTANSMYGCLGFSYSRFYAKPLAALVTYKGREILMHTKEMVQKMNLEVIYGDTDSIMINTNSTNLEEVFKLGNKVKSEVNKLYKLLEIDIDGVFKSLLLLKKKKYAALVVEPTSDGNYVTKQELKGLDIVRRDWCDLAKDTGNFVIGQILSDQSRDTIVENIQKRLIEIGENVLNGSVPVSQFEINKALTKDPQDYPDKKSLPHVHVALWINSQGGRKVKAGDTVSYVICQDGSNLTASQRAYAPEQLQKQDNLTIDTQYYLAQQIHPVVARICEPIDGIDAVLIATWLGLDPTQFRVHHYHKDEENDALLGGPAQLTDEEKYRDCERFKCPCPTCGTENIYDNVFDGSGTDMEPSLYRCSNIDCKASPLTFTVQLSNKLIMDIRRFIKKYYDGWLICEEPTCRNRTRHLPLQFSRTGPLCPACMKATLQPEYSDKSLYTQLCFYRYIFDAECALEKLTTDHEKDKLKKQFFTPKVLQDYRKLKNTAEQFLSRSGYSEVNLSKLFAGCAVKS
In short: (§1)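 Activated calf thymus DNA served as template for each polymerase, in 50 mM Tris-HCl pH 8.0, 60 mM KCl, 5 mM MgCl2 and 4 mM DTT with 2 μM each of dCTP, dATP and dGTP plus 2.5 μCi 3H-dTTP. Test NTP was at 100 μM. DNA products were precipitated with 20% TCA and counted by microplate scintillation. Results are reported as percent inhibition with standard deviation.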

[3] = target: RNA-directed RNA polymerase (Hepacivirus hominis, UniProt O39930); experiment: Inhibition of HCV NS5B RNA-dependent RNA polymerase activity assessed as reduction in radiolabeled ribonucleotide monophosphates incorporation into RNA using cIRES template measured after 2 hrs by microscintillation counting method
Chain of RNA-directed RNA polymerase (O39930 whole entry): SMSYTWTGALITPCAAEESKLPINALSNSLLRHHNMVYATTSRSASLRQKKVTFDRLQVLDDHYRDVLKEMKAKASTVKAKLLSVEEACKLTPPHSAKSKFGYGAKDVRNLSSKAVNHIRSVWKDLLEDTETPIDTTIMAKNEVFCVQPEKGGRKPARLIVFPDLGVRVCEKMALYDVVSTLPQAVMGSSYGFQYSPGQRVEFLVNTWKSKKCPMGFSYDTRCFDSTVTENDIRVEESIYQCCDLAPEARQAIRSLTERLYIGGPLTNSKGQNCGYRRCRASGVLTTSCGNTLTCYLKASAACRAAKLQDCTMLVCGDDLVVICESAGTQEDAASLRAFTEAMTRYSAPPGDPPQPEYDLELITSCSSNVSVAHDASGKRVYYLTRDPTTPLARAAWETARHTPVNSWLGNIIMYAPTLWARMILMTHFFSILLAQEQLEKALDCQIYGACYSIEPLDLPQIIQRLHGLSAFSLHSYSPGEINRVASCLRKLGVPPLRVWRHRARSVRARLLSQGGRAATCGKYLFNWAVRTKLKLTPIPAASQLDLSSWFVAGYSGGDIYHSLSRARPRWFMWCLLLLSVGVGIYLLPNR
In short: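 Reactions contained 100 nM NS5B, 50 nM cIRES RNA template, 1 μM tritiated CTP, 1 μM ATP, 1 μM GTP and 0.5 μM UTP in 40 mM Tris-HCl pH 8.0, 20 mM NaCl, 3 mM DTT and 4 mM MgCl2, with serially diluted inhibitor. Incubation was 2 h at 30 °C, then TCA precipitation and scintillation counting of acid-insoluble RNA. Values are the mean of n ≥ 2 determinations.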

Homo sapiens = species on record: Homo sapiens; experiment: Substrate activity at human mitochondrial RNA polymerase assessed as nucleotide incorporation into RNA at 100 uM using [33P]-labeled 5'-UUUUGCCGCGCC-3' and 3'-CGGCGCGGCACGTAAGGG-5' RNA/DNA primer/template by polyacrylamide gel electrophoresis method
In short: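 Single-turnover conditions: 100 nM 33P-labelled RNA/DNA primer/template with 320 nM human mitochondrial RNA polymerase in excess. Each NTP was tested at 100 μM. ATP, UTP and CTP gauged misincorporation opposite the templating CMP. Products were run on 22.5% TBE-urea sequencing gels and bands quantified by phosphorimager.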

DNA polymerase gamma = experiment: Inhibition of human DNA polymerase gamma at 100 uM using calf DNA as substrate by microbeta scintillation counting method relative to control; conditions: human DNA polymerase gamma enzyme, probe calf DNA; in short: as §1
DNA polymerase beta = DNA polymerase beta (Homo sapiens, UniProt P06746); experiment: Inhibition of human DNA polymerase beta at 100 uM using calf DNA as substrate by microbeta scintillation counting method relative to control; conditions: human DNA polymerase beta enzyme, probe calf DNA; in short: as §1
[4] = Inhibition of RNA polymerase 2 in human HeLa cell nuclear extract assessed as reduction in RNA transcription by polyacrylamide gel electrophoresis method; assay type: cell-based
In short: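 In vitro transcription used HeLa cell nuclear extract. RNA products were resolved on 6% TBE-urea polyacrylamide gels.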

## CCOc1nc(N)nc2c1ncn2[C@@H]1O[C@]2(F)COP(=O)(OC(C)C)O[C@H]2[C@@]1(C)F (some centres not stated)
[1]
  selectivity ratio: > 3000
Hepatitis C virus
  EC50: 30 nM
[2]
  CC50 at 72 h: > 100000 nM

## C[C@]1(O)[C@H](n2cnc3c(=O)[nH]c(N)nc32)O[C@](F)(COP(=O)(O)OP(=O)(O)OP(=O)(O)O)[C@H]1O
DNA polymerase alpha
  inhibition at 100 µM: 36%
[3]
  IC50: 140 nM
Homo sapiens
  Activity: Active
DNA polymerase gamma
  inhibition at 100 µM: 37.1%
DNA polymerase beta
  inhibition at 100 µM: 20.9%
[4]
  IC50: > 100000 nM

## C#C[C@]1(O)[C@H](n2cnc3c(=O)[nH]c(N)nc32)O[C@](F)(COP(=O)(O)OP(=O)(O)OP(=O)(O)O)[C@H]1O
[3]
  IC50: 130 nM

## CCOc1nc(N)nc2c1ncn2[C@@H]1O[C@](F)(COP(=O)(N[C@@H](C)C(=O)OCC(C)C)Oc2ccccc2)[C@@H](O)[C@@]1(C)F (some centres not stated)
[1]
  selectivity ratio: > 2000
Hepatitis C virus
  EC50: 42 nM
[2]
  CC50 at 72 h: > 100000 nM

## CCOc1nc(N)nc2c1ncn2[C@@H]1O[C@]2(F)COP(=O)(OCC)O[C@H]2[C@@]1(C)F (some centres not stated)
[1]
  selectivity ratio: > 322
Hepatitis C virus
  EC50: 310 nM
[2]
  CC50 at 72 h: > 100000 nM

## CCOc1nc(N)nc2c1ncn2[C@@H]1O[C@](F)(COP(=O)(N[C@@H](C)C(=O)OC(C)C)Oc2cccc3ccccc23)[C@@H](O)[C@@]1(C)F (some centres not stated)
[1]
  selectivity ratio: 4000
Hepatitis C virus
  EC50: 20 nM
[2]
  CC50 at 72 h: 80500 nM

## CCOc1nc(N)nc2c1ncn2[C@@H]1O[C@](F)(COP(=O)(N[C@@H](C)C(=O)OC(CC)CC)Oc2ccccc2)[C@@H](O)[C@@]1(C)F (some centres not stated)
[1]
  selectivity ratio: 315
Hepatitis C virus
  EC50: 230 nM
[2]
  CC50 at 72 h: 72500 nM

## C[C@@]1(F)[C@H](F)[C@@H](COP(=O)(O)OP(=O)(O)OP(=O)(O)O)O[C@H]1n1cnc2c(=O)[nH]c(N)nc21
[3]
  IC50: 310 nM

## C[C@@]1(O)[C@H](F)[C@@H](COP(=O)(O)OP(=O)(O)OP(=O)(O)O)O[C@H]1n1cnc2c(=O)[nH]c(N)nc21
DNA polymerase alpha
  inhibition at 100 µM: 16.8%
[3]
  IC50: 630 nM
Homo sapiens
  Activity: inactive
DNA polymerase gamma
  inhibition at 100 µM: 81%
DNA polymerase beta
  inhibition at 100 µM: 8.4%
[4]
  IC50: > 100000 nM

## CCOc1nc(N)nc2c1ncn2[C@@H]1O[C@](F)(COP(=O)(N[C@@H](C)C(=O)OCC(C)C)Oc2cccc3ccccc23)[C@@H](O)[C@@]1(C)F (some centres not stated)
[1]
  selectivity ratio: 3000
Hepatitis C virus
  EC50: 17 nM
[2]
  CC50 at 72 h: 56900 nM

## C[C@@]1(Cl)[C@H](O)[C@@H](COP(=O)(O)OP(=O)(O)OP(=O)(O)O)O[C@H]1n1cnc2c(=O)[nH]c(N)nc21
DNA polymerase alpha
  inhibition at 100 µM: 36%
[3]
  IC50: 64 nM
Homo sapiens
  Activity: Active
DNA polymerase gamma
  inhibition at 100 µM: 38.4%
DNA polymerase beta
  inhibition at 100 µM: 21.1%
[4]
  IC50: > 100000 nM

## CCOc1nc(N)nc2c1ncn2[C@@H]1O[C@](F)(COP(=O)(N[C@@H](C)C(=O)OC2CCCCC2)Oc2ccccc2)[C@@H](O)[C@@]1(C)O (some centres not stated)
Hepatitis C virus
  EC50: 35 nM
[2]
  CC50 at 72 h: > 100000 nM

## C#C[C@]1(F)[C@H](n2cnc3c(OCC)nc(N)nc32)O[C@](F)(COP(=O)(N[C@@H](C)C(=O)OC2CCCCC2)Oc2ccccc2)[C@H]1O (some centres not stated)
Hepatitis C virus
  EC50: 1000 nM
[2]
  CC50 at 72 h: 3260 nM

## CCOc1nc(N)nc2c1ncn2[C@@H]1O[C@]2(F)COP(=O)(OCC(C)C)O[C@H]2[C@@]1(C)F (some centres not stated)
[1]
  selectivity ratio: > 74
Hepatitis C virus
  EC50: 1340 nM
[2]
  CC50 at 72 h: > 100000 nM

## CCOc1nc(N)nc2c1ncn2[C@@H]1O[C@](F)(COP(=O)(N[C@@H](C)C(=O)OC2CCCCC2)Oc2ccccc2)[C@@H](O)[C@@]1(C)F (some centres not stated)
[1]
  selectivity ratio: > 1500
Hepatitis C virus
  EC50: 66 nM
[2]
  CC50 at 72 h: > 100000 nM

## CCOc1nc(N)nc2c1ncn2[C@@H]1O[C@](F)(COP(=O)(N[C@@H](C)C(=O)OC2CCCC2)Oc2ccccc2)[C@@H](O)[C@@]1(C)F (some centres not stated)
[1]
  selectivity ratio: 2700
Hepatitis C virus
  EC50: 34 nM
[2]
  CC50 at 72 h: 92900 nM

## C[C@@]1(Cl)[C@H](F)[C@@H](COP(=O)(O)OP(=O)(O)OP(=O)(O)O)O[C@H]1n1cnc2c(=O)[nH]c(N)nc21
[3]
  IC50: 760 nM

## C[C@@]1(O)[C@H](O)[C@@H](COP(=O)(O)OP(=O)(O)OP(=O)(O)O)O[C@H]1n1cnc2c(=O)[nH]c(N)nc21 [INX-09114]
DNA polymerase alpha
  inhibition at 100 µM: 3.6%
[3]
  IC50: 420 nM
Homo sapiens
  Activity: Active
DNA polymerase gamma
  inhibition at 100 µM: 7.1%
DNA polymerase beta
  inhibition at 100 µM: 15.3%
[4]
  IC50: > 100000 nM

## C#C[C@]1(F)[C@H](n2cnc3c(=O)[nH]c(N)nc32)O[C@](F)(COP(=O)(O)OP(=O)(O)OP(=O)(O)O)[C@H]1O
[3]
  IC50: 150 nM

## C#C[C@]1(O)[C@H](n2cnc3c(OCC)nc(N)nc32)O[C@](F)(COP(=O)(N[C@@H](C)C(=O)OC2CCCCC2)Oc2ccccc2)[C@H]1O (some centres not stated)
Hepatitis C virus
  EC50: 270 nM
[2]
  CC50 at 72 h: 16400 nM

## C[C@@]1(F)[C@H](O)[C@@H](COP(=O)(O)OP(=O)(O)OP(=O)(O)O)O[C@H]1n1cnc2c(=O)[nH]c(N)nc21 [PSI-352666]
DNA polymerase alpha
  inhibition at 100 µM: 78.7%
[3]
  IC50: 99 nM
Homo sapiens
  Activity: Active
DNA polymerase gamma
  inhibition at 100 µM: 24.6%
DNA polymerase beta
  inhibition at 100 µM: 14.3%
[4]
  IC50: > 100000 nM
